Measurements collected from several papers.
Lines come from different studies, so protocols differ.
Target: Ephrin type-A receptor 8 (EPHA8, Homo sapiens, UniProt P29322)
One construct used (P29322 28-1005): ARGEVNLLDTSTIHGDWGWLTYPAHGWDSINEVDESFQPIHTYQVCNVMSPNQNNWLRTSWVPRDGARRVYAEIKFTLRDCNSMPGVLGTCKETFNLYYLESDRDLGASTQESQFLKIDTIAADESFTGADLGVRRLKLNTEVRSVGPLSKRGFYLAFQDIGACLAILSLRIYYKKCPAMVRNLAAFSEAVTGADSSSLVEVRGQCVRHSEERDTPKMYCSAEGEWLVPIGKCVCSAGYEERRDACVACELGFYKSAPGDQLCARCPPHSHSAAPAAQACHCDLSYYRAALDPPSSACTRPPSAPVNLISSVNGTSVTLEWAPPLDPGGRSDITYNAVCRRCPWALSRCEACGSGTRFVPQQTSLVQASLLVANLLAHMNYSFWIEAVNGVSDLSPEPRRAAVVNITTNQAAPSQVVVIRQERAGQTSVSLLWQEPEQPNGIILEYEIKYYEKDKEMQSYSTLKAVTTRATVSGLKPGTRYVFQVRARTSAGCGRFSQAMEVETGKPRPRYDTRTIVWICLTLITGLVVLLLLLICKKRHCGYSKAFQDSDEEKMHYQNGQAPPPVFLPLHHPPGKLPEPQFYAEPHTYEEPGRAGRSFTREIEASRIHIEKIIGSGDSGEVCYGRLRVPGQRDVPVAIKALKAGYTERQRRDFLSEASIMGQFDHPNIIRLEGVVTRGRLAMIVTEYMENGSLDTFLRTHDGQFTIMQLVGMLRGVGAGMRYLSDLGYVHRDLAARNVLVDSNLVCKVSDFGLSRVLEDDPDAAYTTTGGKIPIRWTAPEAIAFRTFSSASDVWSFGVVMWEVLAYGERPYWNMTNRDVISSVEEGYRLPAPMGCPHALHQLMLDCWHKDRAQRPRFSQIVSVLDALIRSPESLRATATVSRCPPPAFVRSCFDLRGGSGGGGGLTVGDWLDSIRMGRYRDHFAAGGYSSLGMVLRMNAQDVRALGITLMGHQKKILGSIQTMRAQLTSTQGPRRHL

| Structure (SMILES) | observed | mode | method | concentration | measurement | value |
| --- | --- | --- | --- | --- | --- | --- |
| O=C(NCc1ncc(C(F)(F)F)cc1Cl)c1ccc2c(c1)C1(CCS(=O)(=O)CC1)[C@@H](C1CC1)N2S(=O)(=O)c1ccc(F)cc1 | cell-free assay |  | competition with immobilised ligand | 1 µM | remaining binding | 100% |
| Cc1cnc(NC2CCOCC2)nc1-n1cnc(C(=O)NC(CN)c2cc(F)cc(Cl)c2)c1 (stereo not drawn) | enzyme activity | inhibitor | radiometric | 1 µM | remaining activity | 95% |
| CCN(CC)CCNC(=O)c1c(C)[nH]c(/C=C2\C(=O)Nc3ccc(F)cc32)c1C | cell-free assay |  |  | 0.5 µM | remaining signal | 92.1% |
| CNC(=O)c1ccc(Nc2ncc(C(F)(F)F)c(NCc3nccnc3N(C)S(C)(=O)=O)n2)cc1 | cell-free assay |  | competition with immobilised ligand | 0.1 µM | remaining binding | 87% |
| Clc1ccc(Nc2nnc(Cc3ccncc3)c3ccccc23)cc1 | cell-free assay |  |  | 0.5 µM | remaining signal | 100% |
| C[C@H](NC(=O)c1cnc2n1[C@](C)(Cc1ccc(C#N)cc1)C(=O)N2c1cc(Cl)c(F)c(Cl)c1)C(=O)NC1(c2ccccn2)CC1 | cell-free assay |  | competition with immobilised ligand | 1 µM | remaining binding | 100% |
| Cc1cc(NC(=O)c2cccc3cc(-c4cccc5[nH]nc(N)c45)ccc23)ccc1F | enzyme activity | inhibitor |  | 0.1 µM | activity vs control | 97% |
| COc1cc(-c2cc(-c3ccc(N4CCNCC4)cc3)cnc2C)cc(OC)c1OC | enzyme activity | inhibitor |  | 0.1 µM | inhibition | 3% |
| O=C(NCCCC1CCCCC1)c1ccc(CNC(=O)c2cnn(-c3ccccc3)c2C(F)(F)F)cc1 | cell-free assay |  | competition with immobilised ligand | 0.1 µM | remaining binding | 95% |
| CC(C)(C)c1nc2c(s1)c1nc(N)ncc1c1ccc(NS(=O)(=O)c3c(F)cccc3F)c(F)c12 | enzyme activity | inhibitor | radiometric | 1 µM | remaining activity | 95% |
| N#CCCc1ccc2c(c1)-c1[nH]c3ccc([N+](=O)[O-])cc3c1CC(=O)N2 | cell-free assay |  |  | 0.5 µM | remaining signal | 105% |
| Cc1ccc(Nc2nccc(N(C)c3ccc4c(C)n(C)nc4c3)n2)cc1S(N)(=O)=O | enzyme activity | inhibitor |  | 0.3 µM | inhibition | 17% |
| O=C(Nc1cnn(-c2csc(C(=O)NC3COC3)c2)c1)Nc1ccccc1Cl | enzyme activity | inhibitor |  | 5 µM | remaining activity | 103% |
| CC/C(=N\NC(=O)NCc1cccc(O)c1)c1ccc(O)c(C)c1O | enzyme activity | inhibitor |  | 0.1 µM | inhibition | -0.5% |
| CCN(CC)c1ccc(C2=NNC(=O)CC2C)cc1[N+](=O)[O-] (stereo not drawn) | enzyme activity | inhibitor |  | 10 µM | remaining activity | 115% |
| c1ccc(N2CCN(Cc3nc4ccccc4[nH]3)CC2)nc1 | cell-free assay |  | competition with immobilised ligand | 1 µM | remaining binding | 100% |
| COc1cc2ncnc(Nc3ccc(Oc4ccccc4)c(C)c3C)c2cc1OC | enzyme activity | inhibitor |  | 1 µM | inhibition | 6% |
| O=C(Nc1cnn(-c2csc(C(=O)NC3COC3)c2)c1)Nc1c(F)cccc1Cl | enzyme activity | inhibitor |  | 5 µM | remaining activity | 93.8% |
| O=C1CCc2cc(Nc3cc(OC4CCOCC4)c([N+](=O)[O-])cc3Cl)ccc2N1 | cell-free assay |  | competition with immobilised ligand | 1 µM | remaining binding | 100% |
| Cc1ccc(NC(=O)c2ccc(C)c(C(F)(F)F)c2)cc1C#Cc1nn(C2CCC(O)CC2)c2ncnc(N)c12 (stereo not drawn) | cell-free assay |  |  | 10 µM | remaining signal | 2% |
| CNC(=O)c1cc(Oc2ccc(NC(=O)Nc3ccc(Cl)c(C(F)(F)F)c3)cc2)ccn1 | enzyme activity | inhibitor |  | 10 µM | inhibition | 89% |
